Screening results as filed in PubChem.
NPY-Y1 PAM-ag: potentiates or activates human NPY-Y1 receptor; P25929; activation, % at 3.6 µM; NPY-Y1 expressing cells, potentiator/agonist activation; actives 0.37% (n = 220,000); in the data active means activation above about 33%, passing the limit was not always enough;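 further: cells stimulated with NPY at EC10 then isoproterenol at EC100; 0% = low agonist plus stimulus and 100% = saturating agonist plus stimulus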
Target sequence (P25929 whole entry, looked up): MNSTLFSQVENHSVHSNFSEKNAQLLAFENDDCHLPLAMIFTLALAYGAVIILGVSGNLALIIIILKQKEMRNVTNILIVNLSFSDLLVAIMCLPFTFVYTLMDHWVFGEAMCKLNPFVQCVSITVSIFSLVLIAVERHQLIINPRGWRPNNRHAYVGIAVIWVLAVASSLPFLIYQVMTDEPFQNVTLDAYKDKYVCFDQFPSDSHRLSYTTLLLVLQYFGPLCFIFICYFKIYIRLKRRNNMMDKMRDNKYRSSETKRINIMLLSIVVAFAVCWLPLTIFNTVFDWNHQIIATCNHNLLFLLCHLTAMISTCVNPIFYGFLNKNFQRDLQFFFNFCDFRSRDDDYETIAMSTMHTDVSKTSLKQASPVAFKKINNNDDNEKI
S1P4 antagonist: human S1P4 receptor antagonism; S1P4-expressing cells, antagonist mode, reporter read-out; AID 1510; O95977; actives 0.26% (n = 220,000); inhibition, % at 4.98 µM; in the data active means inhibition above about 29%;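 further: 0% = wells stimulated with agonist and 100% = vehicle wells without agonist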
S1P4 agonist: activates the human S1P4 receptor | O95977 | S1P4-expressing cell line, agonist reporter assay | activation, % at 4.98 µM | actives 0.35% (n = 220,000) | AID 1509; in the data active means activation above about 11%;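 further: 0% = DMSO vehicle and 100% = reference agonist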
NPY2 pot ag: human NPY-Y2 potentiation or agonism, primary screen; P49146; cells expressing NPY-Y2, potentiator/agonist read-out; activation, % at 3.6 µM; actives 0.45% (n = 220,000); in the data active means activation above about 27%;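 further: cells stimulated with NPY near EC25 plus isoproterenol at EC100; 0% = vehicle plus submaximal agonist and 100% = vehicle plus saturating agonist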
NPY Y1 blocker: antagonists of human neuropeptide Y receptor Y1; P25929; HEK293-CNG Y1 cells, membrane potential fluorescence; NPY at EC95, then isoproterenol; inhibition, % at 3.6 µM; actives 1% (n = 200,000); AID 1040;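 active means inhibition above the campaign mean inhibition of all tested compounds plus 3 SD, cut at about 20% in these data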;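 further: 0% = DMSO wells given NPY plus isoproterenol and 100% = isoproterenol alone without NPY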
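Material: HEK293 Y1/CNG channel cell line; also added: NPY (25 nM), isoproterenol (1 µM), Ro 20-1724 (25 µM); doses: one concentration, 3.6 µM, in 0.4% DMSO; schedule: compound incubation 1 h at room temperature, readout 45 min post-stimulation; technique: membrane potential fluorescence; measure: fluorescence ratio normalized to % inhibition between controls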
NPY Y2 blocker: antagonists of human neuropeptide Y receptor Y2 | inhibition, % at 2.7 µM | actives 0.99% (n = 140,000) | NPY-Y2 expressing cells, antagonist mode;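 further: 0% = vehicle with agonist challenge and 100% = reference antagonist with challenge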
NPY1 antag conf: human NPY-Y1 antagonism, confirmation. shares compounds with NPY Y1 blocker. HEK293-CNG NPY-Y1, membrane potential fluorescence, cAMP; NPY challenge against isoproterenol-raised cAMP. inhibition, % at 3.6 µM. actives 21% (n = 1,200); in the data active means inhibition above about 20%;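 further: 0% = vehicle with agonist plus stimulus and 100% = stimulus alone without agonist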
NPY-Y2 antag ct: counter-screen for NPY-Y1 antagonists: human NPY-Y2 antagonism. shares compounds with NPY Y1 blocker. HEK293 NPY-Y2 CNG membrane potential fluorescence; cells given NPY, then isoproterenol. inhibition, % at 3.6 µM. actives 28% (n = 1,200);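 further: 0% = DMSO with agonist challenge and 100% = reference antagonist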
The depositor's hits bear a star; nt = no result given. Hits are enriched below; roughly 2.4% of the tested compounds scored in any of these assays. Unless noted, no stated cut-off is given here; in the data, active means inhibition above about 17%; inactive means the rest.

SMILES	NPY-Y1 PAM-ag	S1P4 antagonist	S1P4 agonist	NPY2 pot ag	NPY Y1 blocker	NPY Y2 blocker	NPY1 antag conf	NPY-Y2 antag ct
Cc1ccc(NC(=O)CCCc2nc3ccccc3s2)c(O)c1	-44.9	-3.8	-0.8	-34.6	2.0	nt	nt	nt
O=C(CCN=C1NS(=O)(=O)c2ccccc21)N1CCc2ccccc2C1	-10.8	3.5	0.4	-9.5	4.2	nt	nt	nt
O=C(N/N=C/c1ccc(Cl)cc1)C1CC12CCC2 (centres undefined)	12.4	5.8	0.2	5.2	-7.3	nt	nt	nt
CCc1c(C)sc(NC(=O)c2cccs2)c1C(=O)OC(C)C	-19.0	-4.6	0.5	-16.0	20.4*	3.6	10.0	18.4*
CSc1ccc(Cl)c(C(=O)NCCOc2ccccc2)c1	-8.2	10.5	1.4	7.3	-0.6	4.5	nt	nt
CCOc1ccc(C(C)=O)cc1N1C(=O)C2C3C=CC(C3)C2C1=O (centres undefined)	6.2	7.4	0.0	13.4	-9.6	-1.5	nt	nt
Cc1cc(C(=O)CSc2nc3ccccc3[nH]2)c(C)n1CC1CCCO1 (centres undefined)	-45.0	-28.6	-1.3	8.5	25.5*	5.3	42.2*	16.4
Cc1ccc(-n2cccn2)c(CN2CCCC(C(=O)c3sccc3C)C2)c1 (centres undefined)	-39.2	5.0	3.0	-68.5	72.2*	nt	32.0*	37.8*
Nc1nc(=S)c2ncn(C3OC(CO)C(O)C3O)c2[nH]1 (centres undefined)	-6.9	-11.5	1.2	10.1	nt	nt	nt	nt
Cc1cccc(OCCNc2cc(N3CCN(CCO)CC3)ccc2[N+](=O)[O-])c1	15.5	-14.5	1.7	-7.2	3.4	0.7	nt	nt
Cc1nn(-c2ccccn2)c2nc(-c3cccs3)cc(C(=O)NCc3ccco3)c12	2.8	12.5	0.4	-2.0	16.8	4.3	nt	nt
CCCN1C2CCCC1CC(NC(=O)Nc1cccc(C(C)=O)c1)C2 (centres undefined)	4.1	1.4	-4.3	2.4	7.1	0.0	nt	nt
CC(C)CN(CC(C)C)C(=O)c1cccc(S(=O)(=O)N2CCc3ccccc32)c1	-5.2	1.3	-0.9	-3.1	29.2*	nt	4.9	5.9
Cc1ccc(C)c(N(C(=O)Cc2cccs2)C(C(=O)NC2CCCC2)c2ccc(C)o2)c1 (centres undefined)	13.5	-3.0	-1.1	-2.6	3.7	1.9	nt	nt
Cc1ccc(S(=O)(=O)NCCNC(=O)c2ccccc2)cc1	-5.7	-2.8	-1.1	12.4	1.9	3.9	nt	nt
CSc1ccc(C2c3[nH]c4ccccc4c3CCN2C(=O)c2cc(C)n(C)n2)cc1 (centres undefined)	-13.1	20.4	0.5	-25.9	27.1*	nt	14.6	41.1*
COc1ccccc1/C=C/C=N/NC(=O)c1cc(-c2ccc(C)o2)[nH]n1	-18.6	-4.0	-0.4	-28.9	nt	nt	nt	nt
CCC(C)(C(=O)NC1CCCCC1)N(Cc1ccco1)C(=O)Cc1cccs1 (centres undefined)	-35.8	-0.5	-0.5	-42.6	71.7*	11.7	37.6*	13.7
CCCCNC(=O)N(c1c(N)n(Cc2ccccc2)c(=O)[nH]c1=O)C1CCCC1	-9.5	-11.4	0.0	-7.2	-2.8	nt	nt	nt
COc1ccc2c(c1)C(C)=CC(C)(C)N2S(=O)(=O)c1ccc(C)cc1	-1.2	3.6	0.1	7.3	36.0*	nt	18.1	15.3
CC(C)c1ccc(-n2c(-c3ccccc3)c[n+]3c2CCc2ccccc2-3)cc1	-75.2	2.1	-1.5	-21.3	115.5*	nt	112.0*	76.7*
COc1ccc(-n2c(CCC(=O)O)ccc2-c2ccccc2)cc1	-2.4	3.7	0.7	-22.6	26.6*	nt	12.8	12.2
Cc1nc(NCc2ccccn2)c2c3c(sc2n1)CCCC3	6.8	0.3	3.0	-12.8	45.8*	nt	14.9	8.9
CCOC(=O)c1cnc(SCCc2ccccc2)nc1N	-1.6	-22.3	1.3	-19.1	20.8*	7.5	8.2	6.6
COc1ccc(-c2n(CC(=O)OC3CC(C)CCC3C(C)C)c3ccccc3[n+]2C)cc1 (centres undefined)	-94.9	9.4	1.2	-50.2	150.1*	nt	134.7*	91.3*
SMILES	NPY-Y1 PAM-ag	S1P4 antagonist	S1P4 agonist	NPY2 pot ag	NPY Y1 blocker	NPY Y2 blocker	NPY1 antag conf	NPY-Y2 antag ct
Cc1ccccc1NC(=S)NC(=O)c1cc(-c2ccccc2)nc2ccccc12	-90.0	-6.2	-0.3	-83.0	21.3*	12.0	27.8*	37.9*
CCCCOc1ccc(C(=O)OC(C)CN(C)C)cc1 (centres undefined)	-30.7	6.2	0.5	-34.0	24.0*	11.3	5.6	9.4
Cc1cccc(S(=O)(=O)c2c(C)cc(C)nc2Cl)c1	9.3	-25.1	1.9	8.1	0.7	nt	nt	nt
Cc1nc(C(=O)Nc2cccc(Cl)c2Cl)nn1-c1cc(OC(C)C)c(Cl)cc1Cl	-137.2	-21.1	0.6	-0.5	20.1*	10.0	14.0	25.9*
CCCNC(=O)C1CCN(S(=O)(=O)c2cccs2)CC1	21.3	-9.8	0.9	10.0	0.3	nt	nt	nt
COc1coc(/C=C/C(=O)O)cc1=O	4.8	-22.6	1.8	10.1	-2.3	0.3	nt	nt
COc1cc(C=O)ccc1OCCOCCOc1ccccc1Cl	-7.5	-2.1	0.5	1.9	20.5*	2.0	2.9	3.9
O=C(CN(C(=O)c1csnn1)c1cccc2c1CCCC2)NC1CCCC1	11.9	-7.0	0.2	0.4	6.3	nt	nt	nt
CC(NC(=O)Cn1c(NCCO)nc2ccccc21)C1CC2CCC1C2 (centres undefined)	-39.2	-11.7	-2.9	-11.7	40.1*	nt	25.1*	12.1
c1ccc(OCc2nn3c(C4CCCCC4)nnc3s2)cc1	-33.0	-13.8	-0.6	-13.6	27.4*	8.9	6.5	5.5
O=C(O)c1ccc(N2C(=O)CC(N3C(=O)/C(=C/c4ccc(Cl)cc4)SC3=S)C2=O)cc1 (centres undefined)	6.8	6.5	1.2	8.4	nt	nt	nt	nt
CCOC(=O)c1nc(C)sc1-c1ccnn1S(=O)(=O)c1ccc(C)cc1	4.9	2.8	1.4	-6.9	nt	nt	nt	nt
CCCC(c1nnnn1Cc1ccco1)N1CCN(c2ccccc2)CC1 (centres undefined)	6.0	-1.7	0.1	-13.3	4.1	nt	nt	nt
CS(=O)(=O)n1nc(-c2ccc(Cl)cc2)nc1N	4.2	3.3	0.4	-7.1	-4.7	nt	nt	nt
Cc1c(Br)c([N+](=O)[O-])nn1CC(=O)Nc1ccc(C(N)=O)cc1	-3.6	-31.2	1.3	0.8	0.8	nt	nt	nt
COc1ccc(-c2noc(CN3CCCCC3c3nccn3C)n2)cc1 (centres undefined)	-25.3	1.5	0.6	-22.0	42.4*	nt	29.5*	13.7
N=c1c2c(-c3ccccc3)c(-c3ccccc3)n(Cc3ccco3)c2ncn1CCCN1CCOCC1	-36.5	-3.1	-1.5	-7.9	55.7*	nt	43.6*	38.7*
